In article PMC6408977 (Journal of controlled release : official journal of the …, 2019):
One block for each compound: values may come before it. Non-standard residues stand in square brackets, D forms with d. Residues, ends and D or L forms follow the SMILES beside them. Tyr(3-I) = N[C@@H](Cc1ccc(O)c(I)c1)C(=O)O

How the values were obtained:
[1] = biological target: human serum albumin (Homo sapiens) (UniProt P02768); conditions: cited from earlier work
albumin = conditions: read-out: Albumin dissociation constant; cited from earlier work
[2] = Tissue biodistribution measurements; design: species or system Balb/c mice; conditions: mouse, in vivo, iv
In short: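 Female Balb/c mice, 8–12 weeks old, from an in-house colony (n = 3). Tissue radioactivity was measured at 1 h and 4 h post-injection, alongside whole-body SPECT/CT imaging at the same times.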

Compound: insulin detemir (from UniProt P01308)
- Kd [1]: 4.16 µM

Compound: CC1(C)S[C@@H]2[C@H](NC(=O)Cc3ccccc3)C(=O)N2[C@H]1C(=O)O [penicillin G]
- Kd (albumin): 833 µM

- tissue uptake at 1 h [2]: 18 %ID/g
- tissue uptake at 4 h [2]: 10 %ID/g
Compound: CC(C)C[C@H](NC(=O)CNC(=O)[C@H](C)NC(=O)[C@H](Cc1ccc(O)c(I)c1)NC(=O)CN)C(=O)N[C@@H](C)C(=O)NCC(=O)N[C@@H](CC(C)C)C(=O)N[C@@H](CC(C)C)C(=O)NCC(=O)N[C@@H](CC(C)C)C(=O)N[C@@H](CCC(=O)O)C(=O)NCC(=O)N[C@@H](CC(C)C)C(=O)N[C@@H](CC(C)C)C(=O)NCC(=O)N[C@@H](CC(C)C)C(=O)N1CCC[C@H]1C(=O)N[C@@H](CC(C)C)C(=O)NCC(=O)N[C@@H](CC(C)C)C(=O)N[C@@H](CC(C)C)C(=O)N[C@@H](CCC(=O)O)C(=O)NCC(=O)N[C@@H](CC(C)C)C(=O)N[C@@H](Cc1c[nH]c2ccccc12)C(=O)N[C@@H](CC(C)C)C(=O)NCC(=O)N[C@@H](CC(C)C)C(=O)N[C@@H](CCC(=O)O)C(=O)N[C@@H](CC(C)C)C(=O)N[C@@H](CCC(=O)O)C(=O)NCC(=O)N[C@@H](CC(N)=O)C(=O)O [^125I-ATRAM] (H-G[Tyr(3-I)]AGLAGLLGLEGLLGLPLGLLEGLWLGLELEGN-OH; N-terminus and C-terminus assumed)
